Among the data in ChEMBL document CHEMBL2016524, “Synthesis and in vitro anticancer and antitubercular activity of diarylpyrazole ligated dihydropyrimidines possessing lipophilic carbamoyl group” (2012) are inhibition of growth, MIC and GI50 values, retold here.

Holding throughout (type): functional
Test [1] relates to MCF7. Briefly: Growth inhibition of human MCF7 cells at 100 uM after 24 hrs by SRB assay. The note with it: MCF7, 24 h, read-out: GI. A digest of the protocol:
(§1)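 Human breast cancer MCF-7 cells were exposed to each compound at four doses (1 × 10^-7, 10^-6, 10^-5 and 10^-4 M) and growth was read by sulforhodamine B assay. Values are % control growth, with negative numbers meaning cell kill. GI50 is the concentration giving 50% inhibition of cell growth. Positive controls were included, and each experiment was done three times.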
On the technique in general: Sulforhodamine B stains cellular protein and so reports cell mass.

Test [2] deals with Mycobacterium tuberculosis. Description: Antitubercular activity against Mycobacterium tuberculosis H37Rv after 5 days by microplate Alamar blue assay. The note with it: 120 h. The gist of the method: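 MIC read by resazurin (Alamar Blue) microplate assay after 5 days of incubation at 37 °C. Run in duplicate each time, repeated twice, and MIC confirmed in a BacT/ALERT MP mycobacterial detection system.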

Test [3] relates to MCF7. Description: Growth inhibition of human MCF7 cells after 24 hrs by SRB assay. The note with it: MCF7, 24 h. The gist of the method:
as §1

The subject of test [4] is MCF7. Briefly: Growth inhibition of human MCF7 cells at 10 uM after 24 hrs by SRB assay. The note with it: MCF7, 24 h, read-out: GI. The gist of the method:
as §1

Test [5] relates to MCF7. Description: Growth inhibition of human MCF7 cells at 0.1 uM after 24 hrs by SRB assay. The note with it: MCF7, 24 h, read-out: GI. The gist of the method:
as §1

The subject of test [6] is MCF7. Briefly: Growth inhibition of human MCF7 cells at 1 uM after 24 hrs by SRB assay. The note with it: MCF7, 24 h, read-out: GI. The gist of the method:
as §1

In brackets after ≈: the same amount, converted by molar mass.

Turning to `CC1=C(C(=O)Nc2ccccc2)C(c2cn(-c3ccccc3)nc2-c2ccc(Cl)cc2)NC(=S)N1` (stereo unspecified), the inhibition of growth at 100 µM with MCF7 [1] worked out at 74.7%. Moreover, the MIC in test [2] amounted to 32 µg/mL (≈ 64 µM). The GI50 with MCF7 [3] stood at 61.5 µM. For the same compound, the inhibition of growth at 10 µM in the test on MCF7 [4] is 24.2%.
Taken in the same sequence, the figures for `CCOC(=O)C1=C(C)NC(=O)NC1c1cn(-c2ccccc2)nc1-c1ccc(Cl)cc1` (stereo unspecified) were 70.3%, 0.25 µg/mL (≈ 0.572 µM), 68.8 µM and 17.1%.
Taken in the same sequence, the figures for `CC1=C(C(=O)Nc2ccc(Cl)cc2)C(c2cn(-c3ccccc3)nc2-c2ccc(Cl)cc2)NC(=O)N1` (stereo unspecified) were 88.7%, 32 µg/mL (≈ 61.7 µM), 56.9 µM and under 10%.
For `CCOC(=O)C1=C(C)NC(=S)NC1c1cn(-c2ccccc2)nc1-c1ccc(Cl)cc1` (stereo unspecified), the inhibition of growth at 0.1 µM in the test with MCF7 [5] was determined as 4.1%. Also, the inhibition of growth at 100 µM with MCF7 [1] was found to be 99.2%. Moreover, inhibition of growth in test [2] (MIC) required 0.125 µg/mL (≈ 0.276 µM). In the test with MCF7 [3], this compound had a GI50 of 33.2 µM. Also, the inhibition of growth at 1 µM with MCF7 [6] is 12%. In addition, the inhibition of growth at 10 µM in the test with MCF7 [4] was 70.6%.
Consider `CC1=C(C(=O)Nc2ccccc2)C(c2cn(-c3ccccc3)nc2-c2ccccc2)NC(=O)N1` (stereo unspecified), for which, in the test on MCF7 [1], the inhibition of growth at 100 µM was 63.2%. For the same compound, 32 µg/mL (≈ 71.2 µM) was the least that counted as inhibitory in test [2] (MIC). This compound also showed a GI50 in the test on MCF7 [3] of 80.6 µM. For the same compound, the inhibition of growth at 10 µM with MCF7 [4] is under 10%.
Taken in the same sequence, the figures for `CCOC(=O)C1=C(C)NC(=S)NC1c1cn(-c2ccccc2)nc1-c1ccccc1` (stereo unspecified) were -12%, 32 µg/mL (≈ 76.5 µM), 42 µM and 30.4%.
The matching figures for `CC1=C(C(=O)Nc2ccc(C)cc2)C(c2cn(-c3ccccc3)nc2-c2ccccc2)NC(=S)N1` (stereo unspecified): 84.3%, 16 µg/mL (≈ 33.4 µM), 56.1 µM and 19.7%.
For `COc1ccc(NC(=O)C2=C(C)NC(=S)NC2c2cn(-c3ccccc3)nc2-c2ccccc2)cc1` (stereo unspecified), the inhibition of growth at 100 µM with MCF7 [1] was 63.9%. Moreover, in test [2], inhibition of growth (MIC) required 8 µg/mL (≈ 16.1 µM). In the test with MCF7 [3], this compound showed a GI50 of 77.3 µM. In addition, in the test on MCF7 [4], the inhibition of growth at 10 µM was under 10%.
The matching figures for `CC1=C(C(=O)Nc2ccc(Cl)cc2)C(c2cn(-c3ccccc3)nc2-c2ccccc2)NC(=S)N1` (stereo unspecified): -12.8%, 8 µg/mL (≈ 16 µM), 34.7 µM and 48.6%.
Taken in the same sequence, the figures for `COc1ccc(NC(=O)C2=C(C)NC(=S)NC2c2cn(-c3ccccc3)nc2-c2ccc(Cl)cc2)cc1` (stereo unspecified) were 72%, 16 µg/mL (≈ 30.2 µM), 70 µM and under 10%.
Taken in the same sequence, the figures for `COc1ccc(NC(=O)C2=C(C)NC(=O)NC2c2cn(-c3ccccc3)nc2-c2ccc(Cl)cc2)cc1` (stereo unspecified) were 72.1%, 1 µg/mL (≈ 1.95 µM), 69.7 µM and under 10%.
Regarding `CCOC(=O)C1=C(C)NC(=O)NC1c1cn(-c2ccccc2)nc1-c1ccccc1` (stereo unspecified), the inhibition of growth at 100 µM in the test on MCF7 [1] stood at 86%. Besides, the MIC in test [2] worked out at 16 µg/mL (≈ 39.8 µM). Moreover, the GI50 in the test on MCF7 [3] amounted to 60.8 µM. In addition, the inhibition of growth at 10 µM in the test with MCF7 [4] is under 10%.
Taken in the same sequence, the figures for `CC1=C(C(=O)Nc2ccc(C)cc2)C(c2cn(-c3ccccc3)nc2-c2ccc(Cl)cc2)NC(=S)N1` (stereo unspecified) were 84.9%, 2 µg/mL (≈ 3.89 µM), 43.5 µM and 63.7%.
Consider `CC1=C(C(=O)Nc2ccc([N+](=O)[O-])cc2)C(c2cn(-c3ccccc3)nc2-c2ccccc2)NC(=S)N1` (stereo unspecified), for which the inhibition of growth at 100 µM in the test on MCF7 [1] stood at 99.3%. This compound also gave an MIC in test [2] of 32 µg/mL (≈ 62.7 µM). This compound also showed a GI50 in the test with MCF7 [3] of 41.4 µM. Besides, the inhibition of growth at 10 µM with MCF7 [4] turned out to be 48.4%.
Taken in the same sequence, the figures for `CC1=C(C(=O)Nc2ccc(C)cc2)C(c2cn(-c3ccccc3)nc2-c2ccc(Cl)cc2)NC(=O)N1` (stereo unspecified) were 70.4%, 32 µg/mL (≈ 64.3 µM), 69.7 µM and 13.6%.
`CC1=C(C(=O)Nc2ccccc2Cl)C(c2cn(-c3ccccc3)nc2-c2ccccc2)NC(=S)N1` (stereo unspecified): in the test on MCF7 [1], the inhibition of growth at 100 µM came to 68.5%. In test [2], this compound had an MIC of 16 µg/mL (≈ 32 µM). The same compound showed a 50% growth inhibitory concentration (GI50) with MCF7 [3] of 68.8 µM. In the test on MCF7 [4], the inhibition of growth at 10 µM came out at 16.5%.
`CC1=C(C(=O)Nc2ccccc2)C(c2cn(-c3ccccc3)nc2-c2ccc(Cl)cc2)NC(=O)N1` (stereo unspecified): the inhibition of growth at 100 µM in the test with MCF7 [1] was 71.7%. Also, the lowest concentration to inhibit growth in test [2] (MIC) was 2 µg/mL (≈ 4.13 µM). The compound also came in with a GI50 in the test with MCF7 [3] of 65.5 µM. Moreover, the inhibition of growth at 10 µM with MCF7 [4] amounted to 19.6%.
Taken in the same sequence, the figures for `CC1=C(C(=O)Nc2ccccc2)C(c2cn(-c3ccccc3)nc2-c2ccccc2)NC(=S)N1` (stereo unspecified) were 57.4%, 32 µg/mL (≈ 68.7 µM), 88.2 µM and under 10%.
Regarding `CC1=C(C(=O)Nc2ccc(C)cc2)C(c2cn(-c3ccccc3)nc2-c2ccccc2)NC(=O)N1` (stereo unspecified), the inhibition of growth at 100 µM with MCF7 [1] turned out to be 68.6%. Moreover, 32 µg/mL (≈ 69 µM) was the least that counted as inhibitory in test [2] (MIC). The compound further gave a concentration for 50% growth inhibition (GI50) in the test with MCF7 [3] of 71.7 µM. Further, in the test with MCF7 [4], the inhibition of growth at 10 µM came out at 11.9%.
As for `CC1=C(C(=O)Nc2ccc([N+](=O)[O-])cc2)C(c2cn(-c3ccccc3)nc2-c2ccccc2)NC(=O)N1` (stereo unspecified), in the test with MCF7 [1], the inhibition of growth at 100 µM is -17.7%. Further, the MIC in test [2] turned out to be 16 µg/mL (≈ 32.4 µM). Growth in the test on MCF7 [3] was halved (GI50) at 35.5 µM. The inhibition of growth at 10 µM with MCF7 [4] worked out at 27.3%.
`CC1=C(C(=O)Nc2ccccc2Cl)C(c2cn(-c3ccccc3)nc2-c2ccccc2)NC(=O)N1` (stereo unspecified): the inhibition of growth at 100 µM in the test on MCF7 [1] was found to be 72.2%. This compound also yielded an MIC in test [2] of 32 µg/mL (≈ 66.1 µM). Also, in the test on MCF7 [3], halving of growth (GI50) required 66.6 µM. Besides, the inhibition of growth at 10 µM in the test with MCF7 [4] is 13.9%.

As usually defined, the MIC is the smallest concentration in the dilution series that meets the test's criterion for growth inhibition. Usually GI50 stands for the concentration at which growth is held to half of that of the control. The low end stands for more potent growth inhibition, the high end for less potent growth inhibition.
